In article PMC11951523 (Genome Biology, 2025):
Like-named read-outs stand apart in the source and are kept apart here.

How the values were obtained:
SpyCas9 [1] = biological target: T1, SpyCas9 (Streptococcus pyogenes serotype M1, UniProt Q99ZW2); assay: biochemical; settings: for IC50: Spy Cas9; for activity on Cas9 (structure–activity relationship of pamoic acid): SpyCas9, standard assay conditions
SpyCas9 [2] = biological target: T1, SpyCas9; format: cell-based
How it was run: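 HEK293FT cells, ~2 × 10^5 per well, were seeded 1 day before transfection (Lipofectamine 3000) with 1 μg PX459-SpyCas9-sgCOSMC, -sgEMX1 or -sgControl. Test compound was added 0 or 6 h post-transfection, and cells were kept 24 h at 37 °C, then selected with 2.5 μg/ml puromycin for 36–48 h. Target loci were PCR-amplified, Sanger-sequenced and scored by TIDE.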

BE4 base editor = BE4 base editor (Streptococcus pyogenes, UniProt Q99ZW2, D10A); assay: BE4-mediated base editing of EMX1 in HEK293FT cells, EditR analysis; format: cell-based
SpyCas9 [3] = assay: biochemical; parameters: species or system Streptococcus pyogenes
[4] = system: SpyCas9-mediated genome editing of PCSK9; assay: SpyCas9-mediated anti-PCSK9 mouse model by hydrodynamic injection; format: in vivo, BALB/c mice; settings: for plasma total cholesterol restored to the level of the control: 3rd blood collection
How it was run: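 On days 1, 4 and 7, 90 μg PX459-SpyCas9-sgPCSK9 or -sgControl in 2 ml saline was injected hydrodynamically into the tail vein over 5–8 s. Orbital blood (~100 μl) was taken days 2, 5 and 8, and heparin plasma (20 μl) was assayed by PCSK9 ELISA.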

SauCas9 [5] = biological target: T2, SauCas9 (Staphylococcus aureus, UniProt J7RUA5); assay: SauCas9-mediated genome editing of COSMC in HEK293FT cells, TIDE analysis; format: cell-based
T2 sequence (J7RUA5 1-1053): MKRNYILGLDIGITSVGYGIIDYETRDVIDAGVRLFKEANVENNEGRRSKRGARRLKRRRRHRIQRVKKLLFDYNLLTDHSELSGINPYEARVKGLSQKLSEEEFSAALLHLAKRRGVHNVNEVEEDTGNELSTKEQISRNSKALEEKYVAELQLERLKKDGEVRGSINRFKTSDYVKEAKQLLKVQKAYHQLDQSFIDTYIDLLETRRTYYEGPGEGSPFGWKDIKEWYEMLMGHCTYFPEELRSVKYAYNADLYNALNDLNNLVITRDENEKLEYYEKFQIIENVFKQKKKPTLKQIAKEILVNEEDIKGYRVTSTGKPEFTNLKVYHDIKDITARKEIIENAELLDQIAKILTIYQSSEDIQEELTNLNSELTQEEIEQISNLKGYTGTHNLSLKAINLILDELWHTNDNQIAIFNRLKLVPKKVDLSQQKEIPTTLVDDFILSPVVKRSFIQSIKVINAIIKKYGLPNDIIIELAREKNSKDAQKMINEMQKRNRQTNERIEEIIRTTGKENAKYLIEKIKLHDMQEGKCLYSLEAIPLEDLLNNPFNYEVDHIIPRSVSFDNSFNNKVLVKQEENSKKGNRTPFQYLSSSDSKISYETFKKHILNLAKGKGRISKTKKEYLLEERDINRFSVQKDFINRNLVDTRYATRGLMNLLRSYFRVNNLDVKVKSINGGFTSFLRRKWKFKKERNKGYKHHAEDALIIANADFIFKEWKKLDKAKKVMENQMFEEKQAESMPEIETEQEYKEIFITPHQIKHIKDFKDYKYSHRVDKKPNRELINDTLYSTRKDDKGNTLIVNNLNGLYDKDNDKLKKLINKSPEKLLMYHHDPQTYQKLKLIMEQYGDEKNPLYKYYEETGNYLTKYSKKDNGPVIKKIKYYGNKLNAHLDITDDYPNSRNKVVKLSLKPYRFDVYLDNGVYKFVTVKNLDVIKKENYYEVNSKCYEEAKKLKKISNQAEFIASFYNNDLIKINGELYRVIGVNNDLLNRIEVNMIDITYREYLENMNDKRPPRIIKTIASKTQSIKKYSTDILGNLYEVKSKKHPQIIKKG
How it was run: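 HEK293FT wt cells were co-transfected (Lipofectamine 3000) with 1 μg miniCMV-SaCas9 and 1 μg pGL3 carrying sgCOSMC-Sau or sgControl. Test compound was added right after transfection for 24 h, followed by 2.5 μg/ml puromycin selection. The COSMC locus was PCR-amplified (40 cycles), Sanger-sequenced, and editing efficiency was obtained by TIDE analysis.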

[6] = in humans; cited from earlier work
SpyCas9 [7] = biological target: T1, SpyCas9; assay: GFP-disruption assay in HEK293FT cells; format: cell-based
SauCas9 [8] = biological target: T2, SauCas9; format: cell-based
How it was run: (§1)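 MG1655 competent cells carrying pCas (SpyCas9 or SauCas9) were electroporated with 300 ng pTarget-sgSSEA (867 bp) or its Sau version, which carries an 867-bp homologous recombination repair template. Test compound was added to 700 μl LB right after electroporation, held 1.5 h at 32 °C, then plated on LB agar with 100 μg/ml kanamycin and 100 μg/ml spectinomycin. The SSEA site was genotyped by PCR.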

LbaCas12a = LbaCas12a activity assay; format: biochemical, Lachnospiraceae bacterium; settings: complete inhibition refers to 50 μM or above
SpyCas9 [9] = biological target: T1, SpyCas9; assay: Two-plasmid-based bacterial survival assay; format: cell-based; settings: IC50, bacteria-based assay, Spy Cas9; bacterial survival assay using pCas and pTarget-sgSSEA plasmids, E. coli MG1655
How it was run: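 E. coli MG1655 competent cells carrying pCas (SpyCas9) electroporated with pTarget-sgSSEA, or the pT-sgControl plasmid as reference. Test compound added to the electroporated bacteria for 1.5 h at 32 °C, then plated on LB with kanamycin and spectinomycin and incubated overnight. Colonies counted and expressed as a percentage of the compound-treated sgControl strain at the same concentration (100%).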

SpyCas9 [10] = biological target: T1, SpyCas9; format: cell-based; remark: listed apart in the source
How it was run: as §1

SauCas9 [11] = biological target: T2, SauCas9; assay: In vitro purified enzyme activity assay for SauCas9; format: biochemical; settings: IC50, in vitro purified enzyme assay, Sau Cas9
FnoCas12a = FnoCas12a (Francisella tularensis subsp. novicida, UniProt A0Q7Q2); format: biochemical
E. coli MG1655 = assay: Toxicity to bacteria in the two-plasmid-based bacterial survival assay; format: cell-based; settings: for toxicity to E. coli: MG1655, bacterial survival assay
How it was run: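 MG1655 pCas-competent cells were electroporated with pT-sgControl. Test compound was added to 700 μl LB immediately afterwards and incubated 1.5 h at 32 °C, then plated on LB agar with kanamycin and spectinomycin (100 μg/ml each). Colonies were counted after overnight incubation; biological replicates n = 3.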

SpyCas9 [12] = biological target: T1, SpyCas9; assay: Surface plasmon resonance assay; format: binding
How it was run: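 His-tagged SpyCas9, Ni–NTA purified and imidazole-eluted, amine-coupled to a CM5 chip at 100 μg/ml. Test compounds were diluted in 1× PBST to a series of concentrations and injected at 30 μl/min, with 120 s association and 120 s dissociation. Equilibrium KD was fitted from the response curves.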

[13] = IC50, in vitro purified enzyme assay, linear substrates (87 bp oligonucleotide or 2.5 kb linear DNA)
[14] = IC50, in vitro purified enzyme assay, supercoil (circular) plasmid substrate pcDNA3.1/CT-GFP
[15] = linear substrates (87 bp oligonucleotide)
[16] = supercoil (circular) plasmid substrate

SMILES	IC50 (SpyCas9 [1]; [13]) [µM]	IC50 (SpyCas9 [1]; [14]) [µM]	IC50 (SauCas9 [8]) [µM]	effect on the activity of LbaCas12a (LbaCas12a)	IC50 (SpyCas9 [9]) [µM]	IC50 (SpyCas9 [10]) [µM]	IC50 (SauCas9 [11]; [15]) [µM]	IC50 (SauCas9 [11]; [16]) [µM]	effect on the activity of FnoCas12a (FnoCas12a)	activity on Cas9 (structure–activity relationship of pamoic acid) (SpyCas9 [1])	other results
CN1CCCN=C1/C=C/c1cccc(O)c1 [Oxantel pamoate]											IC50 (SpyCas9 [1]; read-out: IC50, in vitro purified enzyme assay, supercoil (circular) plasmid substrate pcDNA3.1/CT-GFP): > 200 µM
O=C(O)c1cc2ccccc2c(Cc2c(O)c(C(=O)O)cc3ccccc23)c1O [Pamoic acid]	10 to 20	400 to 600	250 to 500	inactive to or weakly inhibited	200 to 400	~400	25 to 50	500 to 1000	inactive to or weakly inhibited		IC50 (SpyCas9 [2]): 20 to 50 µM; IC50 (BE4 base editor): ~50 µM; effect of mutation of catalytic residues D10 or H840 on the IC50 (SpyCas9 [3]): did not affect; plasma total cholesterol restored to the level of the control ([4]; 80 mg/kg): largely restored; effect on the basal level of PCSK9 in vehicle-treated (sgControl) mice ([4]; 160 mg/kg): did not interfere; plasma total cholesterol restored to the level of the control ([4]; 160 mg/kg): largely restored; restoration of plasma PCSK9 level ([4]; 80 or 160 mg/kg intraperitoneal, 1st, 2nd, or 3rd treatment cycle): completely restore; dose from which a dose-dependent preventative effect on plasma PCSK9 starts ([4]; intraperitoneal): ≥ 20 mg/kg; effect on PCSK9 allele modifications in liver (NGS) ([4]; medium dose of 40 mg/kg): largely reduced but not totally prevented; IC50 (SauCas9 [5]): 20 to 50 µM; site of metabolism / elimination [6]: mainly metabolized in human liver; IC50 (SpyCas9 [7]): 20 to 50 µM; toxicity to E. coli (E. coli MG1655): did not appear to be much toxic
O=C(O)c1ccccc1O [Salicylic acid, salicylic acid]										inactive	
CC1(C)[C@@H](OC(=O)CCC(=O)O)CC[C@]2(C)[C@H]3C(=O)C=C4[C@@H]5C[C@@](C)(C(=O)O)CC[C@]5(C)CC[C@@]4(C)[C@]3(C)CC[C@@H]12 [Carbenoxolone]	5 to 10	~100	100 to 200	inactive to or weakly inhibited	~200	50 to 100	25 to 50	100 to 200	inactive to or weakly inhibited		IC50 (SpyCas9 [2]): 20 to 50 µM; IC50 (BE4 base editor): 20 to 50 µM; effect of mutation of catalytic residues D10 or H840 on the IC50 (SpyCas9 [3]): did not affect; effect on the basal level of PCSK9 in vehicle-treated (sgControl) mice ([4]; 160 mg/kg): did not interfere; plasma total cholesterol restored to the level of the control ([4]; 160 mg/kg): largely restored; preventive effect on loss of plasma PCSK9 ([4]; high doses of 80 or 160 mg/kg, 2nd or 3rd treatment cycle): strong preventive effects; IC50 (SauCas9 [5]): 20 to 50 µM; IC50 (SpyCas9 [7]): 10 to 20 µM; toxicity to E. coli (E. coli MG1655): did not appear to be much toxic
COc1cccc2c1C(=O)c1c(O)c3c(c(O)c1C2=O)C[C@@](O)(C(=O)CO)C[C@@H]3O[C@H]1C[C@H](N)[C@@H](O)[C@H](C)O1 [Epirubicin]	2 to 5	2 to 5	~6.25	completely inhibit	3.13 to 6.25	6.25 to 12.5	6.25 to 12.5	3.13 to 6.25	completely inhibit		Kd (SpyCas9 [12]): > 1000 µM; site of metabolism / elimination [6]: mainly metabolized in human liver; toxicity to electroporated bacteria (E. coli MG1655; at a concentration of 50 μM): significant toxicity
O=C(O)c1cc(/N=N/c2ccc(O)c(C(=O)O)c2)ccc1O [Olsalazine, olsalazine]										inactive	
OCCOCCN1CCN(C(c2ccccc2)c2ccc(Cl)cc2)CC1 (stereo not shown) [Hydroxyzine pamoate]	20 to 50	> 200									
Nc1ccc(O)c(C(=O)O)c1 [5-aminosalicylic acid]										inactive	
